Measured values reported in ChEMBL document CHEMBL6134766, “Design, synthesis, and evaluation of benzhydrylpiperazine-based novel dual COX-2/5-LOX inhibitors with anti-inflammatory and anti-cancer activity” (RSC Med Chem, 2025).
Calls of active or inactive are those of the source. The rule behind the calls is not given here.

Key:
Rattus norvegicus [1] = test: Anti-inflammatory activity in carrageenan-induced paw edema Wistar rat model assessed as swelling thickness of paw at 20 mg/kg, po measured after 1 hr by digital vernier caliper (reference value: 8.47 +/- 0.25 millimeter); assay type: functional
Rattus norvegicus [2] = test: Anti-inflammatory activity in carrageenan-induced paw edema Wistar rat model assessed as swelling thickness of paw at 5 mg/kg, po measured immediately by digital vernier caliper (reference value: 3.48 +/- 0.21 millimeter); assay type: functional
Rattus norvegicus [3] = test: Anti-inflammatory activity in carrageenan-induced paw edema Wistar rat model assessed as swelling thickness of paw at 5 mg/kg, po measured after 1 hr by digital vernier caliper (reference value: 8.47 +/- 0.25 millimeter); assay type: functional
[4] = Toxicity in fasting Wistar rat assessed as ulcer index at 20 mg/kg, po via gavage treated for 3 days consecutively by H and E staining based analysis (reference value: 0); assay type: organism-based; conditions: in vivo, 72 h, time 3 day
Procedure, shortened: (§1)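 Fasted rats, n = 6/group, gavaged once daily for 3 days in 0.3% Na CMC (vehicle control 0.3% CMC); killed under anaesthesia 6 h after day-3 dose; stomachs saline-washed, mucosa examined with hand lens; ulcer score, index and % ulceration by reported scoring; some stomachs formalin-fixed, H&E stained.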

[5] = Toxicity in fasting Wistar rat assessed as ulceration at 20 mg/kg, po via gavage treated for 3 days consecutively by H and E staining based analysis (reference value: 0 %); assay type: organism-based; conditions: in vivo, 72 h, time 3 day; procedure, shortened: as §1
Gastric mucosa [6] = test: Antioxidant activity in gastric mucosal tissue in Wistar rat assessed as decrease in nitrite level at 20 mg/kg, po; assay type: functional, organism-based
Procedure, shortened: (§2)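 Fasted rats (n = 6/group) gavaged once daily for 3 days in 0.3% Na CMC and sacrificed 6 h after the final dose. Randomly chosen stomachs homogenized in cold PBS pH 7.4 and centrifuged at 1000 rpm for 10 min at 4 °C. Supernatant protein measured by Bradford assay; GSH and nitrate then measured by reported methods.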

Rattus norvegicus [7] = test: Anti-inflammatory activity in carrageenan-induced paw edema Wistar rat model assessed as swelling thickness of paw at 5 mg/kg, po measured after 4 hrs by digital vernier caliper (reference value: 8.36 +/- 0.78 millimeter); assay type: functional
Rattus norvegicus [8] = test: Anti-inflammatory activity in arachidonic acid-induced paw edema Wistar rat model assessed as protection against swelling thickness of paw at 5 mg/kg, po measured after 1 hr by digital vernier caliper (reference value: 0 %); assay type: functional
[9] = Toxicity in Wistar rat assessed as change in serum ALT level at 20 mg/kg, po; assay type: organism-based; conditions: in vivo
Procedure, shortened: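 Rats dosed orally in 0.3% Na CMC; retro-orbital blood clotted at room temperature, serum separated at 2000 rpm, 20 min, 4 °C; ALT, AST, creatinine and urea by commercial kits; n = 6 per group, mean ± SD; Tukey test after repeated-measures one-way ANOVA.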

Rattus norvegicus [10] = test: Anti-inflammatory activity in carrageenan-induced paw edema Wistar rat model assessed as swelling thickness of paw at 20 mg/kg, po measured after 3 hrs by digital vernier caliper (reference value: 8.56 +/- 0.45 millimeter); assay type: functional
[11] = Toxicity in fasting Wistar rat assessed as ulcer score at 10 mg/kg, po via gavage treated for 3 days consecutively by H and E staining based analysis (reference value: 0); assay type: organism-based; conditions: in vivo, 72 h, time 3 day; procedure, shortened: as §1
[12] = Toxicity in fasting Wistar rat assessed as ulceration at 10 mg/kg, po via gavage treated for 3 days consecutively by H and E staining based analysis (reference value: 0 %); assay type: organism-based; conditions: in vivo, 72 h, time 3 day; procedure, shortened: as §1
Rattus norvegicus [13] = test: Anti-inflammatory activity in carrageenan-induced paw edema Wistar rat model assessed as swelling thickness of paw at 20 mg/kg, po measured after 6 hrs by digital vernier caliper (reference value: 8.33 +/- 0.42 millimeter); assay type: functional
Rattus norvegicus [14] = test: Anti-inflammatory activity in arachidonic acid-induced paw edema Wistar rat model assessed as swelling thickness of paw at 5 mg/kg, po measured after 1 hr by digital vernier caliper (reference value: 6.51 +/- 0.37 millimeter); assay type: functional
Rattus norvegicus [15] = test: Anti-inflammatory activity in carrageenan-induced paw edema Wistar rat model assessed as swelling thickness of paw at 5 mg/kg, po measured after 3 hrs by digital vernier caliper (reference value: 8.56 +/- 0.45 millimeter); assay type: functional
[16] = Acute toxicity in female Wistar rat assessed as detrimental effects up to 500 mg/kg, po measured for 14 days; assay type: organism-based; conditions: in vivo, 336 h, time 14 day
Procedure, shortened: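 Followed OECD 423 guideline in healthy female Wistar rats weighing 200–250 g. Animals were housed at 25 ± 2 °C and 45–60% RH on a 12 h light/dark cycle, with free access to water and food.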

[17] = target: T1, Prostaglandin G/H synthase 1 (Ovis aries, UniProt P05979); test: Inhibition of ovine COX-1 using arachidonic acid as substrate in presence of hemin by TMPD reagent-based colorimetry
T1 sequence (P05979 whole entry): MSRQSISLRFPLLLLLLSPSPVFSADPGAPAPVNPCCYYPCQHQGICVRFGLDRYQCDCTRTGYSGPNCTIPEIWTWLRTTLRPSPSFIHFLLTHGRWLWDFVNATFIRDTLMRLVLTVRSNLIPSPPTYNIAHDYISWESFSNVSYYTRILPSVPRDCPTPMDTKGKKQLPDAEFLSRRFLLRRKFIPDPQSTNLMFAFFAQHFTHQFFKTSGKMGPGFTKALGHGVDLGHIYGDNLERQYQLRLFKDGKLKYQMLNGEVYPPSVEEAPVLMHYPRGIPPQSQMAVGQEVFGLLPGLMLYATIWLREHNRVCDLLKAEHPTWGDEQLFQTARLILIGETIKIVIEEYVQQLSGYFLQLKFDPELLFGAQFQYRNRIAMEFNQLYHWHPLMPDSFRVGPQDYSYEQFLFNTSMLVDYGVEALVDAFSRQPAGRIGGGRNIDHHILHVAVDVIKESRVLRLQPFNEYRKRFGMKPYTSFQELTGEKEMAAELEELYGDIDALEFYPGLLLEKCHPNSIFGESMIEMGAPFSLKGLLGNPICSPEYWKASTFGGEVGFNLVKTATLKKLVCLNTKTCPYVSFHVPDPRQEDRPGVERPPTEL

Rattus norvegicus [18] = test: Anti-inflammatory activity in carrageenan-induced paw edema Wistar rat model assessed as swelling thickness of paw at 20 mg/kg, po measured after 2 hrs by digital vernier caliper (reference value: 8.65 +/- 0.53 millimeter); assay type: functional
Rattus norvegicus [19] = test: Cardio-protective activity in ISO-treated Wistar rat assessed as decrease in serum cTn-I level at 20 mg/kg, po by ELISA; assay type: functional, organism-based
Procedure, shortened: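 ISO 100 mg kg−1 s.c. rat model, oral treatment after ISO, n = 6 per group; serum from retro-orbital blood (4000 rpm, 4 °C, 10 min); cTn-I by commercial kit; mean ± SD.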

Gastric mucosa [20] = test: Antioxidant activity in gastric mucosal tissue in Wistar rat assessed as increase in GSH level at 20 mg/kg, po; assay type: functional, organism-based; procedure, shortened: as §2
Rattus norvegicus [21] = test: Anti-inflammatory activity in carrageenan-induced paw edema Wistar rat model assessed as decrease in TNF-alpha level in paw tissue at 5 to 20 mg/kg, po measured for 6 hrs by ELISA; assay type: functional, organism-based; conditions: dose 5-20 mg/kg
Procedure, shortened: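 Paw tissue taken from carrageenan-edema rats dosed orally at 5, 10 or 20 mg kg−1. Tissue rinsed in PBS pH 7.4, minced, homogenized, filtered and centrifuged at 2000 rpm for 20 min at 4 °C. Supernatant assayed by ELISA for PGE2, IL-6, TNF-α and IL-10. Data as mean ± SD.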

Row | SMILES | Activity (Rattus norvegicus [1]) | Activity (Rattus norvegicus [2]) | Activity (Rattus norvegicus [3]) | UI [4] | Activity [5] | Activity (Gastric mucosa [6]) | Activity (Rattus norvegicus [7]) | Activity (Rattus norvegicus [8]) | Activity [9] | Activity (Rattus norvegicus [10]) | Activity [11] | Activity [12] | Activity (Rattus norvegicus [13]) | Activity (Rattus norvegicus [14]) | Activity (Rattus norvegicus [15]) | Activity [16] | IC50 [17] | Activity (Rattus norvegicus [18]) | Activity (Rattus norvegicus [19]) | Activity (Gastric mucosa [20]) | other results
1 | O=[N+]([O-])c1ccc(-c2nnc(CN3CCN(C(c4ccccc4)c4ccc(Cl)cc4)CC3)o2)cc1 (configuration not stated) | 5.16 mm | 3.59 mm | 5.74 mm | 9.37 | 4.86% | Active | 4.57 mm | 55.22% | Non-toxic | 4.54 mm | 0.031 | 4.85% | 3.91 mm | 2.92 mm | 4.87 mm | Non-toxic | 41.1 µM | 4.78 mm | Active | Active | Activity (Rattus norvegicus [21]): Active
2 | Clc1ccc(-c2nnc(CN3CCN(C(c4ccccc4)c4ccc(Cl)cc4)CC3)o2)cc1 (configuration not stated) | 5.12 mm | 3.51 mm | 6.18 mm | 1.875 | 1.25% | Active | 4.18 mm | 56.12% | Non-toxic | 3.41 mm | 0.02 | 1.38% | 3.41 mm | 2.86 mm | 4.67 mm | Non-toxic | 34.1 µM | 4.11 mm | Active | Active | Activity (Rattus norvegicus [21]): Active
